Test results published in ChEMBL document CHEMBL1126608.

The compounds below were run against Muscarinic acetylcholine receptor M3 (Cavia porcellus) (UniProt Q8VH26) (assay: Antagonist activity against muscarinic M3 receptor from guinea pig ileum). Conditions: not given.
Format: functional, tissue-based
Procedure, shortened: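 Longitudinal guinea pig ileum strips suspended in oxygenated Krebs buffer; carbachol concentration-response curves with or without at least three increasing antagonist concentrations (5-min preincubation). Contraction as % of maximal carbachol response without antagonist.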

Muscarinic acetylcholine receptor M3 (Cavia porcellus), sequence (Q8VH26 1-587): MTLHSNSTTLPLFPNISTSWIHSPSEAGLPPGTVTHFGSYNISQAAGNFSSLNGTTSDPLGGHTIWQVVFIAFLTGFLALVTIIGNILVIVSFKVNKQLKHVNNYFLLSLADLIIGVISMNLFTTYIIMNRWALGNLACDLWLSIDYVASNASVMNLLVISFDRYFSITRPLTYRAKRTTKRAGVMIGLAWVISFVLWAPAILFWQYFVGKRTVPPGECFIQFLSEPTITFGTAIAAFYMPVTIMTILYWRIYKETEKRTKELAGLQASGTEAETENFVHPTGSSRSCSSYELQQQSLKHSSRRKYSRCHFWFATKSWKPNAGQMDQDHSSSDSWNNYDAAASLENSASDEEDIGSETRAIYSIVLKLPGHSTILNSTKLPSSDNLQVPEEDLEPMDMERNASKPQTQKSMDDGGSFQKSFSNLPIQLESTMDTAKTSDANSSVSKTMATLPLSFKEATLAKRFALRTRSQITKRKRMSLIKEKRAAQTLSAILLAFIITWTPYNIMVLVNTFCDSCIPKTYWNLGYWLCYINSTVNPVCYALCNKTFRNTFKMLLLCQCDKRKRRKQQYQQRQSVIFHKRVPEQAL

Row | SMILES | Kb
1 | CN(C)CCNCC(=O)C(O)(c1ccccc1)C1CCCCC1 (centres undefined) | 0.0055 µM
2 | O=C(CN1CCN(C(c2ccccc2)c2ccccc2)CC1)C(O)(c1ccccc1)C1CCC1 (centres undefined) | > 10 µM
3 | O=C(CN1CCN(Cc2ccco2)CC1)C(O)(c1ccccc1)C1CCC1 (centres undefined) | 0.75 µM
4 | O=C(CN1CCN(Cc2ccc3c(c2)OCO3)CC1)C(O)(c1ccccc1)C1CCC1 (centres undefined) | 0.008 µM
5 | O=C(CN1CCC(N2CCCC2)CC1)C(O)(c1ccccc1)C1CCCCC1 (centres undefined) | 0.349 µM
6 | CCOC(=O)N1CCN(CC(=O)C(O)(c2ccccc2)C2CCCCC2)CC1 (centres undefined) | > 10 µM
7 | O=C(CN1CCN(CCO)CC1)C(O)(c1ccccc1)C1CCCCC1 (centres undefined) | 0.053 µM
8 | O=C(CN1CCC(N2CCCC2)CC1)C(O)(c1ccccc1)C1CCC1 (centres undefined) | > 10 µM
9 | O=C(CN1CCN(c2ccccc2)CC1)C(O)(c1ccccc1)C1CCC1 (centres undefined) | 0.624 µM
10 | O=C(CN1CCN(CC(=O)C(O)(c2ccccc2)C2CCC2)CC1)N1CCCC1 (centres undefined) | 0.21 µM
11 | COc1cccc(CN2CCN(CC(=O)C(O)(c3ccccc3)C3CCC3)CC2)c1 (centres undefined) | 0.017 µM
12 | C#CCN1CCN(CC(=O)C(O)(c2ccccc2)C2CCCCC2)CC1 (centres undefined) | 0.26 µM
13 | O=C(CN1CCC(O)CC1)C(O)(c1ccccc1)C1CCC1 (centres undefined) | 0.472 µM
14 | O=C(CN1CCN(Cc2ccccc2Cl)CC1)C(O)(c1ccccc1)C1CCC1 (centres undefined) | 0.056 µM
15 | COc1ccccc1N1CCN(CC(=O)C(O)(c2ccccc2)C2CCC2)CC1 (centres undefined) | > 10 µM
16 | CN1CCN(CC(=O)C(O)(c2ccccc2)C2CCCCC2)CC1 (centres undefined) | 0.015 µM
17 | C=C(C)CN1CCN(CC(=O)C(O)(c2ccccc2)C2CCC2)CC1 (centres undefined) | 0.1 µM
18 | Cc1ccccc1CN1CCN(CC(=O)C(O)(c2ccccc2)C2CCC2)CC1 (centres undefined) | 0.199 µM
19 | O=C(CN1CCN(CCc2ccccc2)CC1)C(O)(c1ccccc1)C1CCC1 (centres undefined) | 0.302 µM
20 | CCOc1ccccc1N1CCN(CC(=O)C(O)(c2ccccc2)C2CCC2)CC1 (centres undefined) | > 10 µM
21 | O=C(CN1CCN(c2ccc([N+](=O)[O-])cc2)CC1)C(O)(c1ccccc1)C1CCC1 (centres undefined) | > 10 µM
22 | O=C(CN1CCN(CC(=O)C(O)(c2ccccc2)C2CCC2)CC1)C(O)(c1ccccc1)C1CCC1 (centres undefined) | 0.207 µM

The compounds below were run against T1, Muscarinic acetylcholine receptor M2 (Homo sapiens) (UniProt P08172) (assay: Antagonist activity against muscarinic M2 receptor from guinea pig atria). Conditions: Cavia porcellus; target entry is the homologue from another species.
T1 sequence (whole entry): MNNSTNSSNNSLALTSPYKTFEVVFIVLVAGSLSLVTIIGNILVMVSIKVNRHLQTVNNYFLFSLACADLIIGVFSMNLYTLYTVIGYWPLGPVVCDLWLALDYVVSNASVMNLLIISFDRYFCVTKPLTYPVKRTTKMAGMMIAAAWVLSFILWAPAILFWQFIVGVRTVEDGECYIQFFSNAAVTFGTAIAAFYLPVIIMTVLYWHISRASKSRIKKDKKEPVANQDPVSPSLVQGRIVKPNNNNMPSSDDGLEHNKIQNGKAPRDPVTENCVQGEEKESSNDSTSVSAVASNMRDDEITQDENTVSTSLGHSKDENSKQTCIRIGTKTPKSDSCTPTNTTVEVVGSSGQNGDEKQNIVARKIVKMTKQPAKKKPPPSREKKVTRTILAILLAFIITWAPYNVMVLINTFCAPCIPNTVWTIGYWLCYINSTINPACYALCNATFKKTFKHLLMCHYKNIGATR
Format: functional
Procedure, shortened: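 Isolated guinea pig right atria in Krebs-Henseleit buffer; cumulative carbachol concentration-rate response curves before and after at least three increasing antagonist concentrations (5-min preincubation). Responses as % of maximal carbachol-induced rate inhibition without antagonist.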

Row | SMILES | Kb
23 | CN(C)CCNCC(=O)C(O)(c1ccccc1)C1CCCCC1 (centres undefined) | 0.216 µM
24 | O=C(CN1CCN(C(c2ccccc2)c2ccccc2)CC1)C(O)(c1ccccc1)C1CCC1 (centres undefined) | > 100 µM
25 | O=C(CN1CCN(Cc2ccco2)CC1)C(O)(c1ccccc1)C1CCC1 (centres undefined) | > 30 µM
26 | O=C(CN1CCN(Cc2ccc3c(c2)OCO3)CC1)C(O)(c1ccccc1)C1CCC1 (centres undefined) | 0.045 µM
27 | O=C(CN1CCC(N2CCCC2)CC1)C(O)(c1ccccc1)C1CCCCC1 (centres undefined) | 4.51 µM
28 | CCOC(=O)N1CCN(CC(=O)C(O)(c2ccccc2)C2CCCCC2)CC1 (centres undefined) | > 30 µM
29 | O=C(CN1CCN(CCO)CC1)C(O)(c1ccccc1)C1CCCCC1 (centres undefined) | 0.53 µM
30 | O=C(CN1CCC(N2CCCC2)CC1)C(O)(c1ccccc1)C1CCC1 (centres undefined) | 2.44 µM
31 | O=C(CN1CCN(c2ccccc2)CC1)C(O)(c1ccccc1)C1CCC1 (centres undefined) | > 30 µM
32 | O=C(CN1CCN(CC(=O)C(O)(c2ccccc2)C2CCC2)CC1)N1CCCC1 (centres undefined) | > 3 µM
33 | COc1cccc(CN2CCN(CC(=O)C(O)(c3ccccc3)C3CCC3)CC2)c1 (centres undefined) | 0.136 µM
34 | C#CCN1CCN(CC(=O)C(O)(c2ccccc2)C2CCCCC2)CC1 (centres undefined) | 5.67 µM
35 | O=C(CN1CCC(O)CC1)C(O)(c1ccccc1)C1CCC1 (centres undefined) | 2.34 µM
36 | O=C(CN1CCN(Cc2ccccc2Cl)CC1)C(O)(c1ccccc1)C1CCC1 (centres undefined) | > 10 µM
37 | COc1ccccc1N1CCN(CC(=O)C(O)(c2ccccc2)C2CCC2)CC1 (centres undefined) | > 10 µM
38 | CN1CCN(CC(=O)C(O)(c2ccccc2)C2CCCCC2)CC1 (centres undefined) | 0.21 µM
39 | C=C(C)CN1CCN(CC(=O)C(O)(c2ccccc2)C2CCC2)CC1 (centres undefined) | 0.551 µM
40 | Cc1ccccc1CN1CCN(CC(=O)C(O)(c2ccccc2)C2CCC2)CC1 (centres undefined) | > 1 µM
41 | O=C(CN1CCN(CCc2ccccc2)CC1)C(O)(c1ccccc1)C1CCC1 (centres undefined) | > 1 µM
42 | CCOc1ccccc1N1CCN(CC(=O)C(O)(c2ccccc2)C2CCC2)CC1 (centres undefined) | > 10 µM
43 | O=C(CN1CCN(c2ccc([N+](=O)[O-])cc2)CC1)C(O)(c1ccccc1)C1CCC1 (centres undefined) | > 10 µM
44 | O=C(CN1CCN(CC(=O)C(O)(c2ccccc2)C2CCC2)CC1)C(O)(c1ccccc1)C1CCC1 (centres undefined) | > 1 µM

Each compound was assayed against Muscarinic acetylcholine receptor (Homo sapiens) (UniProt P20309+P08173+P11229+P08172+P08912) (assay: In vivo antimuscarinic activity to decrease carbachol-stimulated salivation in guinea pig). Conditions: Cavia porcellus; target entry is the homologue from another species.
Format: functional, organism-based
Procedure, shortened: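 Guinea pigs dosed sc with various antagonist doses; 30 min later carbachol 0.1 mg/kg ip; ability to respond to agonist scored 5-10 min afterwards.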

Row | SMILES | ED50
45 | CN(C)CCNCC(=O)C(O)(c1ccccc1)C1CCCCC1 (centres undefined) | 0.13 mg/kg
46 | O=C(CN1CCN(Cc2ccc3c(c2)OCO3)CC1)C(O)(c1ccccc1)C1CCC1 (centres undefined) | 4 mg/kg
47 | O=C(CN1CCN(CCO)CC1)C(O)(c1ccccc1)C1CCCCC1 (centres undefined) | > 10 mg/kg
48 | CN1CCN(CC(=O)C(O)(c2ccccc2)C2CCCCC2)CC1 (centres undefined) | 1.84 mg/kg
49 | C=C(C)CN1CCN(CC(=O)C(O)(c2ccccc2)C2CCC2)CC1 (centres undefined) | 17 mg/kg
